Published values collected from several papers.
Lines come from different studies, so protocols differ.
Cell line: PC-3
Read-out: cell growth or viability

SMILES	method	time	IC50
CN(C)CCCn1cccc1/C=N/NC(=O)Nc1cc2c(Nc3ccc(F)c(Cl)c3)ncnc2cc1O[C@H]1CCOC1	MTT	72 h	3.74 µM
COc1c(C)cnc(COc2ccc(NC(=O)Nc3cccc(C(F)(F)F)c3)cc2)c1C	MTT	72 h	> 100 µM
O=C(/C=C/c1ccc2ncn(Cc3ccccc3)c(=O)c2c1)NO	SRB	48 h	1.54 µM
COc1ccc2c(N(C)c3ccc(/C(C)=N/OCCN)cc3)c3c(Cl)coc3nc2c1	trypan blue	72 h	1.59 µM
c1ccc(CNCc2cc3c(-c4ccccc4)n[nH]c3c(Nc3ccccc3)n2)cc1	MTS	48 h	3.9 µM
COc1cc2ncnc(Nc3ccc(F)c(Cl)c3)c2cc1NC(=O)N/N=C/CN1CCN(C)CC1	MTT	72 h	5.03 µM
CNC(=O)c1cc(Oc2ccc(NC(=O)Nc3ccc(Cl)c(C(F)(F)F)c3)cc2)ccn1	MTT	72 h	3.6 µM
C[C@H]1O[C@@H](n2cc(F)c(=O)[nH]c2=O)[C@H](O)[C@@H]1O	CCK-8	48 h	> 50 µM
COc1cc2ncnc(Nc3ccc(F)c(Cl)c3)c2cc1NC(=O)N/N=C/c1cccn1CCN1CCOCC1	MTT	72 h	0.82 µM
Cc1ccc(C(=O)O)c(NC(=O)c2ccc(N)cc2)c1	MTT		> 120 µM
COc1ccc(Cn2cc(C[C@@]3(O)C[C@@H]4c5cc(OCc6cc(C)cc(C)c6)c(OCc6cc(C)cc(C)c6)cc5CCN4[C@@H](C)C3)nn2)cc1	MTT		0.866 µM
COc1cc2ncnc(Nc3ccc(F)c(Cl)c3)c2cc1NC(=O)N/N=C/CN1CCOCC1	MTT	72 h	3.3 µM
COc1ccc(NC(=O)Nc2ccc(OCc3ncc(C)c(OC)c3C)cc2)cc1	MTT	72 h	> 100 µM
COc1cccc2c1C(=O)c1c(O)c3c(c(O)c1C2=O)C[C@@](O)(C(=O)CO)C[C@@H]3O[C@H]1C[C@H](N)[C@H](O)[C@H](C)O1	MTT	48 h	0.629 µg/mL
O=C(N/N=C/c1cccn1CCCN1CCCCC1)Nc1cc2c(Nc3ccc(F)c(Cl)c3)ncnc2cc1O[C@H]1CCOC1	MTT	72 h	0.15 µM
C=CC(=O)Nc1ccc(Cn2cc(C[C@@]3(O)C[C@@H]4c5cc(OCc6cc(C)cc(C)c6)c(OCc6cc(C)cc(C)c6)cc5CCN4[C@@H](C)C3)nn2)cc1	MTT		0.161 µM
COc1ccc(NC(=O)Nc2ccc(OCc3nccc(OC)c3OC)cc2)cc1	MTT	72 h	46.4 µM
CCOC(=O)c1[nH]cc2c1NC1=C(C(=O)CCC1)[C@H]2c1cccc(Oc2nc3ccccc3[nH]2)c1	ATP luminescence	72 h	> 10 µM
Cc1cc(C)cc(COc2cc3c(cc2OCc2cc(C)cc(C)c2)[C@H]2C[C@](O)(Cc4cn(Cc5cccnc5)nn4)C[C@H](C)N2CC3)c1	MTT		0.638 µM
CCCCc1ccc2[nH]c(NC(=O)OC)nc2c1	CCK-8	72 h	0.15 µM

SMILES	method	time	IC50
COc1cc(Nc2nc(CN)cc3c(-c4ccccc4)n[nH]c23)cc(OC)c1OC	MTS	48 h	3.5 µM
Cc1c(OCC(F)(F)F)ccnc1COc1ccc(NC(=O)Nc2cc(F)cc(F)c2)cc1	MTT	72 h	> 100 µM
COC1=CC(=O)N(C(=O)[C@@H](CCC(Cl)(Cl)Cl)NC(=O)C(C)(C)C)[C@@H]1CCC(Cl)Cl	resazurin	72 h	28 µM
COc1cc2ncnc(Nc3ccc(F)c(Cl)c3)c2cc1NC(=O)N/N=C/c1cccn1CCN(C)C	MTT	72 h	1.25 µM
O=C(/C=C/c1ccc2c(=O)n(CC3CCCC3)cnc2c1)NO	SRB	48 h	2.49 µM
COc1cc2ncnc(Nc3ccc(F)c(Cl)c3)c2cc1NC(=O)N/N=C/c1cccn1CCCN(C)C	MTT	72 h	0.03 µM
COc1ccnc(COc2ccc(NC(=O)Nc3cc(F)cc(F)c3)cc2)c1OC	MTT	72 h	> 100 µM
CN(C)CCn1cccc1/C=N/NC(=O)Nc1cc2c(Nc3ccc(F)c(Cl)c3)ncnc2cc1O[C@H]1CCOC1	MTT	72 h	3.84 µM
COc1c(C)cnc(COc2ccc(NC(=O)Nc3ccc(F)cc3)cc2)c1C	MTT	72 h	43.3 µM
Cc1cc(C)cc(COc2cc3c(cc2OCc2cc(C)cc(C)c2)[C@H]2C[C@](O)(Cc4cn(Cc5cc(C(F)(F)F)cc(C(F)(F)F)c5)nn4)C[C@H](C)N2CC3)c1	MTT		0.406 µM
COc1ccc(NC(=O)Nc2ccc(OCc3nccc(OCC(F)(F)F)c3C)cc2)cc1	MTT	72 h	89.1 µM
Cc1cc(C)cc(COc2cc3c(cc2OCc2cc(C)cc(C)c2)[C@H]2C[C@](O)(Cc4cn(Cc5ccc(Cl)c(Cl)c5)nn4)C[C@H](C)N2CC3)c1	MTT		0.381 µM
COc1ccc(/C=C/c2cc(C)no2)cc1OC	MTT	72 h	> 100 µM
Cc1cc(C)cc(COc2cc3c(cc2OCc2cc(C)cc(C)c2)[C@H]2C[C@](O)(Cc4cn(Cc5ccc(S(C)(=O)=O)cc5)nn4)C[C@H](C)N2CC3)c1	MTT		0.223 µM
CC(C)c1n[nH]c2c(Nc3ccccc3)nc(CNCc3ccccc3)cc12	MTS	48 h	5.8 µM
[Cl-].[Cl-].[Cl-].[Fe+3]	resazurin	72 h	4800 µM
Cc1cc(C)cc(COc2cc3c(cc2OCc2cc(C)cc(C)c2)[C@H]2C[C@](O)(Cc4cn(CC56CC7CC(CC(C7)C5)C6)nn4)C[C@H](C)N2CC3)c1	MTT		0.143 µM
COc1cc(Nc2nccc(-c3cnn4nc(OC)ccc34)n2)cc(C(F)(F)F)c1	ATP luminescence		0.37 µM
C[C@H]1[C@@H](O)O[C@@H]2O[C@@]3(C)CC[C@H]4[C@H](C)CC[C@@H]1[C@@]24OO3	CCK-8	48 h	> 50 µM
Cc1ccc(Cn2cc(C[C@@]3(O)C[C@@H]4c5cc(OCc6cc(C)cc(C)c6)c(OCc6cc(C)cc(C)c6)cc5CCN4[C@@H](C)C3)nn2)cc1	MTT		0.375 µM
